Activity calls are given as the source filed them. The rule behind the calls is not given here.
Key:
[1] = molecular target: T1, Bile acid receptor (Rattus norvegicus) (UniProt Q62735); test: Agonist activity at FXR in rat primary hepatocytes assessed as induction of SHP mRNA level after 24 hrs by qPCR analysis; assay type: cell-based
T1 sequence (whole entry): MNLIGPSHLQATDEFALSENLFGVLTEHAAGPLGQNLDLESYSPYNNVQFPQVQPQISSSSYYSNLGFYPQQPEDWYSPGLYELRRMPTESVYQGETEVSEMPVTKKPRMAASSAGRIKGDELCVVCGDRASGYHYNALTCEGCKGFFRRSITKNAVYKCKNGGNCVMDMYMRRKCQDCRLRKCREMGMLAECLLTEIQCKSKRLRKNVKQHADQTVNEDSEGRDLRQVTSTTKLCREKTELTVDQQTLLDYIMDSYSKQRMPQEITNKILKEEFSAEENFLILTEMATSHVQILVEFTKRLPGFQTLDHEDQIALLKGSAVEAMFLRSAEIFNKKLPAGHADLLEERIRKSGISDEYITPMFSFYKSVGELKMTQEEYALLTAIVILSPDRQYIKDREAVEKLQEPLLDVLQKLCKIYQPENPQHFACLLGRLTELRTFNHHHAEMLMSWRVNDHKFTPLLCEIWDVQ

[2] = AUC (0 to 24 hrs) in Sprague-Dawley rat at 0.003 mg/kg, po qd administered via gavage measured on day 11 by LC-MS/MS analysis; assay type: ADME, organism-based; design: time < 24 hr, dose 0.003 mg/kg, route oral; details: in vivo
[3] = Drug uptake in Sprague-Dawley rat liver at 0.03 mg/kg, po qd administered via gavage measured 7 hrs post last dose on day 14 by LC-MS/MS analysis; assay type: ADME, organism-based; details: read-out: Drug uptake
Procedure, shortened: (§1)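 Drug concentration in liver was quantified from tissue homogenates, so these are total levels. Unbound liver concentration was not determined.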

[4] = molecular target: T1, Bile acid receptor (Rattus norvegicus); test: Agonist activity at FXR in rat primary hepatocytes assessed as induction of BSEP mRNA level after 24 hrs by qPCR analysis; assay type: cell-based
Rattus norvegicus [5] = test: Dose normalized AUC (0 to 24 hrs) in Sprague-Dawley rat at 0.03 mg/kg, po qd administered via gavage measured on day 11 by LC-MS/MS analysis; assay type: ADME, organism-based; details: in vivo
Rattus norvegicus [6] = test: In vivo agonist activity at FXR in Sprague-Dawley rat assessed as downregulation of CYP8B1 mRNA level in liver at 0.003 mg/kg, po qd for 14 days measured 7 hrs post last dose on day 14 by qPCR analysis; assay type: functional, organism-based
[7] = Cmax in Sprague-Dawley rat at 0.003 mg/kg, po qd administered via gavage measured on day 11 by LC-MS/MS analysis; assay type: ADME, organism-based; design: dose 0.003 mg/kg, route oral; details: in vivo
Rattus norvegicus [8] = test: In vivo agonist activity at FXR in po dosed Sprague-Dawley rat assessed as induction of FGF15 protein level in plasma administered once daily for 14 days measured 7 hrs post last dose on day 14; assay type: functional, organism-based
[9] = Cmax in Sprague-Dawley rat at 0.03 mg/kg, po qd administered via gavage measured on day 1 by LC-MS/MS analysis; assay type: ADME, organism-based; design: dose 0.03 mg/kg, route oral; details: in vivo
[10] = AUC (0 to 24 hrs) in Sprague-Dawley rat at 0.03 mg/kg, po qd administered via gavage measured on day 11 by LC-MS/MS analysis; assay type: ADME, organism-based; design: time < 24 hr, dose 0.03 mg/kg, route oral; details: in vivo
[11] = Cmax in Sprague-Dawley rat at 0.01 mg/kg, po qd administered via gavage measured on day 11 by LC-MS/MS analysis; assay type: ADME, organism-based; design: dose 0.01 mg/kg, route oral; details: in vivo
Rattus norvegicus [12] = test: In vivo agonist activity at FXR in Sprague-Dawley rat assessed as induction of SHP mRNA level in liver at 0.3 mg/kg, po qd for 14 days measured 7 hrs post last dose on day 14 by qPCR analysis; assay type: functional, organism-based
Rattus norvegicus [13] = test: In vivo agonist activity at FXR in Sprague-Dawley rat assessed as induction of BSEP mRNA level in liver at >0.1 mg/kg, po qd for 14 days measured 7 hrs post last dose on day 14 by qPCR analysis; assay type: functional, organism-based
[14] = AUC (0 to 24 hrs) in Sprague-Dawley rat at 0.1 mg/kg, po qd administered via gavage measured on day 11 by LC-MS/MS analysis; assay type: ADME, organism-based; design: time < 24 hr, dose 0.1 mg/kg, route oral; details: in vivo
[15] = Drug uptake in Sprague-Dawley rat liver at 0.3 mg/kg, po qd administered via gavage measured 7 hrs post last dose on day 14 by LC-MS/MS analysis; assay type: ADME, organism-based; details: read-out: Drug uptake; procedure, shortened: as §1
Rattus norvegicus [16] = test: In vivo agonist activity at FXR in po dosed Sprague-Dawley rat assessed as induction of SHP mRNA level in liver administered as single dose after 7 hrs post dose by qPCR analysis; assay type: functional, organism-based
[17] = molecular target: T2, G-protein coupled bile acid receptor 1 (Homo sapiens, UniProt Q8TDU6); test: Agonist activity at human TGR5
T2 sequence (Q8TDU6 whole entry): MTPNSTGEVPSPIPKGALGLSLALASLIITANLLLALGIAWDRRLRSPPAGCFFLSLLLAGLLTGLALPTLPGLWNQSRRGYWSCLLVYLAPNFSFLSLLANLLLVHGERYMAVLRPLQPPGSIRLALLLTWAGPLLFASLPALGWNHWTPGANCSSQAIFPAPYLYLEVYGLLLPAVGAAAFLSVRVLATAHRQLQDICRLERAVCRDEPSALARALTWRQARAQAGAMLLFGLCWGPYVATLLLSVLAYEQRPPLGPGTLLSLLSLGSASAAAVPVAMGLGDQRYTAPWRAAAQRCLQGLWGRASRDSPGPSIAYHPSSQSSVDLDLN

Rattus norvegicus [18] = test: In vivo agonist activity at FXR in Sprague-Dawley rat assessed as downregulation of CYP8B1 mRNA level in liver at >0.03 mg/kg, po qd for 14 days measured 7 hrs post last dose on day 14 by qPCR analysis; assay type: functional, organism-based
[19] = Cmax in mouse at 10 mg/kg, po administered via gavage by LC-MS/MS analysis; assay type: ADME, organism-based; design: dose 10 mg/kg, route oral; details: in vivo
Procedure, shortened: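 Single oral dose given as a suspension in 0.5% methylcellulose, 0.5% Tween80 and 99% water. Doses were 10 mg/kg in mouse, 1 mg/kg in rat and 2 mg/kg in dog.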

[20] = Drug uptake in Sprague-Dawley rat liver at 1 mg/kg, po qd administered via gavage measured 7 hrs post last dose on day 14 by LC-MS/MS analysis; assay type: ADME, organism-based; details: read-out: Drug uptake; procedure, shortened: as §1
[21] = Clearance in mouse at 5 mg/kg, iv by LC-MS/MS analysis; assay type: ADME, organism-based; details: in vivo
Procedure, shortened: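 Single IV dose given as a solution. Mouse received 5 mg/kg in 75% PEG300:25% D5W. Dog received 0.5 mg/kg in 20% PEG300, 5% solutol and 75% carbonate buffer pH = 8.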

[22] = Drug uptake in Sprague-Dawley rat plasma at 0.03 mg/kg, po qd administered via gavage measured 1 hr post last dose on day 14 by LC-MS/MS analysis; assay type: ADME, organism-based
[23] = Cmax in Sprague-Dawley rat at 0.003 mg/kg, po qd administered via gavage measured on day 1 by LC-MS/MS analysis; assay type: ADME, organism-based; design: dose 0.003 mg/kg, route oral; details: in vivo
[24] = Cmax in Sprague-Dawley rat at 0.03 mg/kg, po qd administered via gavage measured on day 11 by LC-MS/MS analysis; assay type: ADME, organism-based; design: dose 0.03 mg/kg, route oral; details: in vivo
[25] = Drug uptake in Sprague-Dawley rat liver at 3 mg/kg, po qd administered via gavage measured 1 hr post last dose on day 14 by LC-MS/MS analysis; assay type: ADME, organism-based; details: read-out: Drug uptake; procedure, shortened: as §1
[26] = Cmax in Sprague-Dawley rat at 3 mg/kg, po qd administered via gavage measured on day 11 by LC-MS/MS analysis; assay type: ADME, organism-based; design: dose 3 mg/kg, route oral; details: in vivo

In the case of `O=C(O)c1cc(F)c2nc(N3C4CCC3CC(OCc3c(-c5ccccc5OC(F)(F)F)noc3C3CC3)C4)sc2c1` (stereo unspecified), the Activity [1] is reported as “Dose-dependent effect”, the AUC at 24 h [2] is reported as 0.002 µM·h and the concentration at 7 h [3] is reported as 9.74 nM. The Activity [4] was “Dose-dependent effect”, the AUC/dose (Rattus norvegicus [5]) was 658 nM·h and the Activity (Rattus norvegicus [6]) was “Active”. The Cmax [7] was 0.26 nM, the Activity (Rattus norvegicus [8]) was “Dose-dependent effect” and the Cmax [9] was 1.5 nM. For the same compound, the AUC at 24 h [10] was 0.02 µM·h, the Cmax [11] was 0.79 nM and the Activity (Rattus norvegicus [12]) was “Active”. For the same compound, the Activity (Rattus norvegicus [13]) was “Active”, the AUC at 24 h [14] was 0.08 µM·h and the concentration at 7 h [15] was 92.8 nM. The Activity (Rattus norvegicus [16]) was “Dose-dependent effect”, the EC50 [17] was greater than 10 µM and the Activity (Rattus norvegicus [18]) was “Active”. For the same compound, the Cmax [19] was 1190 nM, the concentration at 7 h [20] was 230 nM and the clearance [21] was 5.3 mL/min/kg. For the same compound, the concentration at 1 h [22] was 1.29 nM, the Cmax [23] was 0.15 nM and the Cmax [24] was 1.9 nM. It also gave a concentration at 1 h [25] of 872 nM and a Cmax [26] of 127 nM.

— ChEMBL document CHEMBL4028903 (J Med Chem, 2017)
